Results published in PMC8897208 (Acta Pharmaceutica Sinica. B, 2021).

Key:
SIRT6 = SIRT6 (Homo sapiens, UniProt Q8N6T7); experiment: Fluor de Lys; format: biochemical
In short: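 Recombinant SIRT6 was expressed in E. coli BL21 in LB with 100 μg/mL ampicillin at 37 °C. Expression was induced with 0.5 mmol/L IPTG at OD600 0.8, then grown 18 h at 16 °C and purified by an earlier method.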

SIRT3 = target: T1, SIRT3 (Homo sapiens, UniProt Q9NTG7); experiment: HDACs selectivity assay; format: biochemical
T1 sequence (Q9NTG7 1-399): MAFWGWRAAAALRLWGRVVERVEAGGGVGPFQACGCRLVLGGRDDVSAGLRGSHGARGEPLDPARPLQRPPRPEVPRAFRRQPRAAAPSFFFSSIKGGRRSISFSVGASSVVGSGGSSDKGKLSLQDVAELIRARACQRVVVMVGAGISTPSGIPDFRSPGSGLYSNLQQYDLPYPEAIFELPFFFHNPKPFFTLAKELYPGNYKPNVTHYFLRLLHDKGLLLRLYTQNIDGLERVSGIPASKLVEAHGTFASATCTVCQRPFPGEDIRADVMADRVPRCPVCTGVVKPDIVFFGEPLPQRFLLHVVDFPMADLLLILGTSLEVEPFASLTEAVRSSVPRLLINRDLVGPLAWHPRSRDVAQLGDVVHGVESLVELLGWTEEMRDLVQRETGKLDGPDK
In short: (§1)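 Enzyme selectivity panel was run by an outside contract lab to its standard assay protocols. IC50 values came from dose–response fitting of the data points. Each experiment was done independently at least three times.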

MiaPaCa-2 cells = experiment: Migration assay with xCELLigence RTCA-DP; format: cell-based; conditions: effect even at 5 μmol/L
BXPC-3 cells [1] = experiment: Western blot of SIRT6 substrates H3K9Ac, H3K18Ac, H3K56Ac; format: cell-based; conditions: BXPC-3, indicated doses of JYQ-42 for 24 h
In short: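 BXPC-3 cells were grown in RPMI1640 and MiaPaCa-2 cells in DMEM, each with 10% FBS and penicillin/streptomycin, at 37 °C under 5% CO2. Both lines were STR-verified. Cells took test compound at 0, 10, 20 or 40 μmol/L for 24 or 48 h and were lysed in 1× SDS loading buffer. Proteins were separated on 12% SDS-PAGE and transferred to PVDF. Blocking used Tris-NaCl pH 7.5 with Tween-20 and 5% milk. Detection was chemiluminescent (HRP), with β-actin as loading control.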

BXPC-3 cells [2] = experiment: Migration assay with xCELLigence RTCA-DP; format: cell-based; conditions: 5, 10, 20 μmol/L, effect even at 5 μmol/L
HDAC5 = HDAC5 (Homo sapiens, UniProt Q9UQL6); experiment: HDACs selectivity assay; format: biochemical
In short: as §1

Chain of SIRT6 (Q8N6T7 whole entry): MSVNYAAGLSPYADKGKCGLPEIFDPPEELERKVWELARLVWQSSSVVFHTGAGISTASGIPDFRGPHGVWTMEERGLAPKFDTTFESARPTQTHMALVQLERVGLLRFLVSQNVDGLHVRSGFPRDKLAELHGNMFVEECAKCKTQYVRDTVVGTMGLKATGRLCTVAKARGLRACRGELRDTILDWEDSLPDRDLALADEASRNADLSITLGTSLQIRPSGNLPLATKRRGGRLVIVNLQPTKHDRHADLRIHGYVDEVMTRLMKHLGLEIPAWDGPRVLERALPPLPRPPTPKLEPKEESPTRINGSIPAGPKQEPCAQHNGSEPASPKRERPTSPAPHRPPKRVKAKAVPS
Chain of HDAC5 (Q9UQL6 whole entry): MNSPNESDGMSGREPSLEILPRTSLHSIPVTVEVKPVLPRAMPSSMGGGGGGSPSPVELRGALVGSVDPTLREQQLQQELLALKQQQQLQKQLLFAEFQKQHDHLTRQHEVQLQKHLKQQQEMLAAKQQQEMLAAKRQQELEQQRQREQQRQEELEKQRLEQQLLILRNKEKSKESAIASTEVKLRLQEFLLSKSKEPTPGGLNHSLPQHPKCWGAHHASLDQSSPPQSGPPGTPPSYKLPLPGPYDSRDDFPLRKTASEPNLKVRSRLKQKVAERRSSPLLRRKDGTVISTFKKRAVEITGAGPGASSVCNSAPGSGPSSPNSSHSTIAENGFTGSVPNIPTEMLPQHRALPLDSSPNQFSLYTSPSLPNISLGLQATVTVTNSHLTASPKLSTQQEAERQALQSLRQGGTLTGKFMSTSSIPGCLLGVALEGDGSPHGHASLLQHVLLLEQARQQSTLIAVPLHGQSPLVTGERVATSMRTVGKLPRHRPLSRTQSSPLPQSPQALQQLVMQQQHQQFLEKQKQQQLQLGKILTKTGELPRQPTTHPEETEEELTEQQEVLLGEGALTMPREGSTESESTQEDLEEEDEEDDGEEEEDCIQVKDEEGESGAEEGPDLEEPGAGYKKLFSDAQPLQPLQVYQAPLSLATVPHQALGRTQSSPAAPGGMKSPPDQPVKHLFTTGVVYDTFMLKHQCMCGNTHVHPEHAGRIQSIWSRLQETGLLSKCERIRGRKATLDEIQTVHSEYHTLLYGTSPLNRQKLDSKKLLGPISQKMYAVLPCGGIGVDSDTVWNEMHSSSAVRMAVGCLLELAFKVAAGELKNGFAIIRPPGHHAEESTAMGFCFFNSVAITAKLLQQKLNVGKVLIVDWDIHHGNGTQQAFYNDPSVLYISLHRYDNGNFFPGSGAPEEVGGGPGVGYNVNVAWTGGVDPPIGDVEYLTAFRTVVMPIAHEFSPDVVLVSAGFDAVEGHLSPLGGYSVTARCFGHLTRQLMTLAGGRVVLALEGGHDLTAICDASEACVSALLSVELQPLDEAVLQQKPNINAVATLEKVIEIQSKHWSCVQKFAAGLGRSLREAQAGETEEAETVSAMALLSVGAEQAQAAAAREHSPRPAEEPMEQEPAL

In the case of `Nc1nonc1-n1cc(C(=O)N/N=C/c2cc(Cl)cc(C(F)(F)F)c2)nn1` [JYQ-42], the IC50 (SIRT6) is reported as 2330 ± 170 nM, the “inhibition ratio at 50 μmol/L” value (SIRT6; FDL assay, substrate Ac-RHKK-Ac-AMC, 50 μmol/L compound) is reported as 85.3% and the Effect (SIRT6; SIRT6 (Table 2)) is reported as “Inhibition”. For the same compound, the IC50 (SIRT3) was greater than 100 µM, the “migration of pancreatic cancer cells (RTCA cell index)” value (MiaPaCa-2 cells) was “dramatically attenuated” and the “levels of H3K9Ac, H3K18Ac and H3K56Ac” value (BXPC-3 cells [1]) was “increased the levels of H3K9Ac, H3K18Ac and H3K56Ac in a dose-dependent manner”. The “migration of pancreatic cancer cells (RTCA cell index)” value (BXPC-3 cells [2]) was “dramatically attenuated” and the IC50 (HDAC5) was greater than 100 µM.
